This note sets out measurements from ChEMBL document CHEMBL4177770, “Discovery of MK-6169, a Potent Pan-Genotype Hepatitis C Virus NS5A Inhibitor with Optimized Activity against Common Resistance-Associated Substitutions” (J Med Chem, 2018).

The target of series [1] is T1, Nonstructural protein 5A (Hepatitis C virus) (UniProt Q5L478).
T1 sequence (whole entry): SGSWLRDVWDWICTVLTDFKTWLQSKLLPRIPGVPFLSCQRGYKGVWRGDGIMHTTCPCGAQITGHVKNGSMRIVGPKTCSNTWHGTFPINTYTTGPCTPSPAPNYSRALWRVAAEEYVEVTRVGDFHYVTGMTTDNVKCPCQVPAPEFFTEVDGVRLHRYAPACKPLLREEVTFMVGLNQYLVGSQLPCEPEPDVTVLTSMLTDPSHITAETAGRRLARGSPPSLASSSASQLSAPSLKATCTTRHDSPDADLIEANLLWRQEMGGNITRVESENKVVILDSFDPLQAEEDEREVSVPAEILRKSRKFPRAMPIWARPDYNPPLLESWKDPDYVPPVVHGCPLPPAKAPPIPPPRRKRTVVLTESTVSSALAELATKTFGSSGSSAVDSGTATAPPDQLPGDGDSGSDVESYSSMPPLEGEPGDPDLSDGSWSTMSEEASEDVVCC
Kind of series: Inhibition of NS5A L31V mutant in HCV genotype 1b infected in HuH7 replicon cells assessed as decrease in viral replication after 3 days by RT-PCR method. It is filed as cell-based. The conditions noted are these: Hepatitis C virus subtype 1b.

Series [2] deals with T2, Nonstructural protein 5A (Hepatitis C virus), Q5L478 [Y93H].
T2 sequence (whole entry): T1 sequence (whole entry) with Y93H
As to the kind of experiment: Inhibition of NS5A Y93H mutant in HCV genotype 1a infected in HuH7 replicon cells assessed as decrease in viral replication after 3 days by RT-PCR method. It is filed as cell-based. Particulars: Hepatitis C virus subtype 1a. In general terms: In antiviral work, replicon cells carry a viral genome segment that copies itself.

The target of series [3] is T1, Nonstructural protein 5A (Hepatitis C virus). Kind of series: Inhibition of NS5A R81S mutant in HCV genotype 1a infected in HuH7 replicon cells assessed as decrease in viral replication after 3 days by RT-PCR method. The class given is cell-based. Particulars: Hepatitis C virus subtype 1a.
For series [4] the target is unchanged. As to the kind of experiment: Inhibition of NS5A A146S mutant in HCV genotype 2b infected in HuH7 replicon cells assessed as decrease in viral replication after 3 days by RT-PCR method. The class given is cell-based. Particulars: Hepatitis C virus subtype 2b.
Series [5] shares this target. Kind of series: Inhibition of NS5A in HCV genotype 1b infected in HuH7 replicon cells assessed as decrease in viral replication after 3 days by RT-PCR method. The class given is cell-based. The conditions noted are these: Hepatitis C virus subtype 1b.
Series [6] is described as follows: MRT in Wistar Han rat at 300 mg/kg, po by LC/MS method. The class given is ADME, organism-based. Particulars: in vivo. The method in brief:
(§1)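 Single rising oral dose study in fed male Wistar Han rats, dosed PO in 10% TWEEN at the indicated doses. Plasma was obtained by centrifuging the blood, and compound levels were determined by LC/MS.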

Series [7] relates to T2, Nonstructural protein 5A (Hepatitis C virus), Q5L478 [Y93H]. Kind of series: Inhibition of NS5A Y93H mutant in HCV genotype 3a infected in HuH7 replicon cells assessed as decrease in viral replication after 3 days by RT-PCR method. The class given is cell-based. The conditions noted are these: Hepatitis C virus subtype 3a.
Series [8] addresses T1, Nonstructural protein 5A (Hepatitis C virus). Kind of series: Inhibition of NS5A A92P mutant in HCV genotype 1a infected in HuH7 replicon cells assessed as decrease in viral replication after 3 days by RT-PCR method. It is filed as cell-based. The conditions noted are these: Hepatitis C virus subtype 1a.
Series [9] can be described thus: Resistance ratio of EC90 for NS5A L31M mutant in HCV genotype 2a infected in HuH7 replicon cells to EC90 for NS5A in HCV genotype 1a infected in HuH7 replicon cells. It is filed as cell-based.
In series [10] the target is T1, Nonstructural protein 5A (Hepatitis C virus). As to the kind of experiment: Inhibition of NS5A F28Y mutant in HCV genotype 2a infected in HuH7 replicon cells assessed as decrease in viral replication after 3 days by RT-PCR method. It is filed as cell-based. The conditions noted are these: Hepatitis C virus subtype 2a.
In series [11] the test system is T3, Nonstructural protein 5A (Hepatitis C virus), Q5L478 [Y93N].
T3 sequence (whole entry): T1 sequence (whole entry) with Y93N
As to the kind of experiment: Inhibition of NS5A Y93N mutant in HCV genotype 1a infected in HuH7 replicon cells assessed as decrease in viral replication after 3 days by RT-PCR method. It is filed as cell-based. The conditions noted are these: Hepatitis C virus subtype 1a.

Series [12] in a line: Resistance ratio of EC90 for NS3 D168Y mutant in HCV genotype 1b infected in HuH7 replicon cells to EC90 for NS5A in HCV genotype 1a infected in HuH7 replicon cells.
Series [13] in a line: Resistance ratio of EC90 for NS5A L28M/Y93H double mutant in HCV genotype 1b infected in HuH7 replicon cells to EC90 for NS5A in HCV genotype 1a infected in HuH7 replicon cells. It is filed as cell-based.
The target of series [14] is T1, Nonstructural protein 5A (Hepatitis C virus). Kind of series: Inhibition of NS5A in HCV genotype 3a infected in HuH7 replicon cells assessed as decrease in viral replication after 3 days by RT-PCR method. The class given is cell-based. The conditions noted are these: Hepatitis C virus subtype 3a.
Series [15] deals with Hepatitis C virus subtype 1a. As to the kind of experiment: Resistance ratio of EC90 for NS5A M28K mutant in HCV genotype 1a infected in HuH7 replicon cells to EC90 for NS5A in HCV genotype 1a infected in HuH7 replicon cells. The class given is cell-based.
The nature of series [16]: AUC in Wistar Han rat at 100 mg/kg, po by LC/MS method. The class given is ADME, organism-based. The conditions noted are these: in vivo. The method in brief:
as §1

The test system of series [17] is NS3 (Hepatitis C virus), A3EZJ3 [A156T]. Kind of series: Inhibition of NS3 A156T mutant in HCV genotype 1b infected in HuH7 replicon cells assessed as decrease in viral replication after 3 days by RT-PCR method. Particulars: Hepatitis C virus subtype 1b. The class given is cell-based.
Series [18] has as its system Hepatitis C virus subtype 1a. Kind of series: Resistance ratio of EC90 for NS5A R81S mutant in HCV genotype 1a infected in HuH7 replicon cells to EC90 for NS5A in HCV genotype 1a infected in HuH7 replicon cells. It is filed as cell-based.

Substitutions are numbered along the chain they refer to.

As to `COC(=O)N[C@H](C(=O)N1CCC[C@H]1c1ncc(-c2cc(F)c3c(c2)O[C@@H](c2ccc(C4CC4)s2)n2c-3cc3cc(-c4cnc([C@@H]5CCCN5C(=O)[C@@H](NC(=O)OC)[C@@H]5CCOC(C)(C)C5)[nH]4)ccc32)[nH]1)C(C)C`, the 90% effect concentration (EC90) – broadly, the point of the concentration-response curve where the effect stands at 90% – in [1] turned out to be 5.8 pM; in [2] it was 33 pM; in series [3] it was 0.33 pM; in series [4], 3.4 pM; in series [5] it was 4.4 pM; in [7], 2400 pM. Also, the EC90 in series [8] was 0.14 pM; in series [10], 69 pM; in series [11], 69 pM; in series [14], 1 to 6.6 pM; in series [17] it was 4 pM. In addition, the mean residence time MRT (usually a mean duration of stay, worked out from the concentration-time curve) in series [6] is 10.7 h. Besides, the Ratio was 6 in series [9]; less than 1 in series [12]; 15 in series [13]; 100 in series [15]; less than 1 in series [18]. Further, in [16], the exposure (AUC) – broadly, concentration integrated over time – was found to be 7.82 µM·h.
